Data on 36 compounds can be found in ChEMBL document CHEMBL4732044, “Discovery of a promising agent IQZ23 for the treatment of obesity and related metabolic disorders” (Eur J Med Chem, 2020).

The source made the active and inactive calls. The rule behind the calls is not given here.

Test [1] has as its system 3T3-L1. The experiment in a line: Lipid lowering activity in mouse 3T3-L1 cells assessed as reduction in adipogenic cocktail-induced triglyceride levels incubated for 6 days by GPO-POD assay. In kind it is functional, cell-based. The conditions noted are these: dose 1-5 µM, time 6.0 day. In short, it runs like this:
(§1)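 Confluent 3T3-L1 cells were treated from day 0 in cocktail (IBMX, dexamethasone, insulin) for 3 days, then re-dosed in insulin medium for 3 more days. For dose–response, concentrations were 0–10 µM (0.01, 0.1, 0.3, 1, 3, 10). On day 6, cells were lysed in 0.2% Triton X-100 and TG was measured by GPO-POD and normalized to BCA protein as % of control. EC50 was fitted from the dose–response. N = 4.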

Test [2] relates to 3T3-L1. The experiment in a line: Lipid lowering activity in mouse 3T3-L1 cells assessed as reduction in adipogenic cocktail-induced triglyceride levels at 1 to 5 uM incubated for 6 days by GPO-POD assay relative to control. Type of test: functional. The conditions noted are these: dose 1-5 µM, time 6.0 day. In short, it runs like this:
as §1

For test [3], the system named is 3T3-L1. The experiment in a line: Lipid lowering activity in mouse 3T3-L1 cells assessed as adipogenic cocktail-induced triglyceride levels at 1 uM incubated for 6 days by GPO-POD assay relative to control. In kind it is functional. The conditions noted are these: time 6 day. In short, it runs like this:
as §1

Consider `Cc1c(-c2nc(NCCN(C)C)c3ccccc3n2)[nH]c2ccccc12`, for which the Activity result in the test on 3T3-L1 [1] is “Dose-dependent effect”. Besides, the result with 3T3-L1 [2] was Active.
On to `COc1ccc2[nH]c(-c3nc(NCCN(C)C)c4ccccc4n3)c(C=O)c2c1`, for which the Activity result in the test with 3T3-L1 [1] is “Dose-dependent effect”.
With `CN(C)CCCCNc1nc(-c2oc3ccccc3c2C=O)nc2ccccc12`, in the test on 3T3-L1 [1], the Activity entry is “Dose-dependent effect”.
With `O=Cc1c(-c2nc(OCCN3CCCC3)c3ccccc3n2)[nH]c2ccccc12`, in the test with 3T3-L1 [1], the Activity entry is “Dose-dependent effect”.
With `Cc1c(-c2nc(NCCCN(C)C)c3ccccc3n2)[nH]c2ccccc12`, the Activity result with 3T3-L1 [1] is “Dose-dependent effect”. Further, the outcome in the test on 3T3-L1 [2] was Active.
Take `Cc1c(-c2nc(OCCN3CCCC3)c3ccccc3n2)oc2ccccc12`: in the test with 3T3-L1 [1], the Activity entry was “Dose-dependent effect”. The outcome with 3T3-L1 [2] was Active.
As for `CN(C)CCCCOc1nc(-c2[nH]c3ccccc3c2C=O)nc2ccccc12`, the Activity entry with 3T3-L1 [1] was “Dose-dependent effect”.
Take `Cc1c(-c2nc(NCCCN3CCCC3)c3ccccc3n2)sc2ccccc12`: the Activity entry in the test with 3T3-L1 [1] is “Dose-dependent effect”. In addition, the outcome in the test with 3T3-L1 [2] was Active.
`O=Cc1c(-c2nc(OCCCN3CCCC3)c3ccccc3n2)[nH]c2ccccc12`: the Activity entry in the test with 3T3-L1 [1] was “Dose-dependent effect”.
With `Cc1c(-c2nc(OCCN(C)C)c3ccccc3n2)oc2ccccc12`, the Activity result with 3T3-L1 [1] was “Dose-dependent effect”. In addition, in the test with 3T3-L1 [2], the result was Active.
For the compound `CCN(CC)CCNc1nc(-c2[nH]c3ccccc3c2C)nc2ccccc12`, the Activity result in the test with 3T3-L1 [1] was “Dose-dependent effect”. Moreover, the result in the test with 3T3-L1 [2] was Active.
Consider `O=Cc1c(-c2nc(NCCN3CCCC3)c3ccccc3n2)oc2ccccc12`, for which the Activity entry in the test on 3T3-L1 [1] is “Dose-dependent effect”.
`Cc1c(-c2nc(NCCCN(C)C)c3ccccc3n2)sc2ccccc12`: the Activity entry with 3T3-L1 [1] was “Dose-dependent effect”. Further, the result in the test on 3T3-L1 [2] was Active.
Consider `Cc1c(-c2nc(NCCN(C)C)c3ccccc3n2)sc2ccccc12`, for which the Activity result with 3T3-L1 [1] was “Dose-dependent effect”. Moreover, the result in the test with 3T3-L1 [2] was Active.
On to `CN(C)CCCNc1nc(-c2c(C=O)c3ccccc3n2C)nc2ccccc12`, for which the Activity entry was “Dose-dependent effect” with 3T3-L1 [1] and 70.4% in the test on 3T3-L1 [3].
With `CN(C)CCNc1nc(-c2oc3ccccc3c2C=O)nc2ccccc12`, the Activity result in the test on 3T3-L1 [1] is “Dose-dependent effect”.
With `O=Cc1c(-c2nc(NCCCN3CCCC3)c3ccccc3n2)[nH]c2ccccc12`, the Activity result was “Dose-dependent effect” in the test on 3T3-L1 [1] and 34.9% in the test with 3T3-L1 [3].
Regarding `COc1ccc2[nH]c(-c3nc(NCCCN(C)C)c4ccccc4n3)c(C=O)c2c1`, in the test on 3T3-L1 [1], the Activity result was “Dose-dependent effect”.
As for `COc1ccc2[nH]c(-c3nc(NCCCN4CCCC4)c4ccccc4n3)c(C=O)c2c1`, the Activity entry in the test with 3T3-L1 [1] was “Dose-dependent effect”.
Turning to `Cc1c(-c2nc(OCCCCN(C)C)c3ccccc3n2)oc2ccccc12`, the Activity result in the test on 3T3-L1 [1] was “Dose-dependent effect”. Also, the result in the test with 3T3-L1 [2] was Active.
For the compound `Cc1c(-c2nc(NCCN3CCCC3)c3ccccc3n2)[nH]c2ccccc12`, in the test on 3T3-L1 [1], the Activity entry is “Dose-dependent effect”. For the same compound, in the test on 3T3-L1 [2], the outcome was Active.
Taken in the same sequence, the figures for `Cc1c(-c2nc(OCCCN(C)C)c3ccccc3n2)oc2ccccc12` were “Dose-dependent effect” and “Active”.
Turning to `CCN(CC)CCCCNc1nc(-c2[nH]c3ccccc3c2C=O)nc2ccccc12`, in the test on 3T3-L1 [1], the Activity result is “Dose-dependent effect”.
On to `O=Cc1c(-c2nc(NCCCN3CCCC3)c3ccccc3n2)oc2ccccc12`, for which the Activity entry in the test with 3T3-L1 [1] was “Dose-dependent effect”; in the test with 3T3-L1 [3], 88.7%.
With `CN(C)CCCNc1nc(-c2oc3ccccc3c2C=O)nc2ccccc12`, in the test on 3T3-L1 [1], the Activity result is “Dose-dependent effect”.
For `CN(C)CCOc1nc(-c2[nH]c3ccccc3c2C=O)nc2ccccc12`, the Activity result with 3T3-L1 [1] is “Dose-dependent effect”.
`CCN(CC)CCCCNc1nc(-c2[nH]c3ccccc3c2C)nc2ccccc12`: in the test on 3T3-L1 [1], the Activity entry is “Dose-dependent effect”. Further, the result in the test on 3T3-L1 [2] was Active.
As to `CN(C)CCCOc1nc(-c2[nH]c3ccccc3c2C=O)nc2ccccc12`, the Activity result in the test with 3T3-L1 [1] was “Dose-dependent effect”.
With `Cc1c(-c2nc(OCCCN3CCCC3)c3ccccc3n2)oc2ccccc12`, the Activity result in the test on 3T3-L1 [1] was “Dose-dependent effect”. Moreover, the result in the test with 3T3-L1 [2] was Active.
As to `CN(C)CCCNc1nc(-c2c(C=O)c3ccccc3n2Cc2ccccc2)nc2ccccc12`, the Activity entry with 3T3-L1 [1] was “Dose-dependent effect”; in the test on 3T3-L1 [3], 57.1%.
As for `Cc1c(-c2nc(NCCCN3CCCC3)c3ccccc3n2)[nH]c2ccccc12`, the Activity result with 3T3-L1 [1] is “Dose-dependent effect”. The result in the test on 3T3-L1 [2] was Active.
Turning to `Cc1c(-c2nc(NCCN3CCCC3)c3ccccc3n2)sc2ccccc12`, in the test on 3T3-L1 [1], the Activity entry was “Dose-dependent effect”. In the test on 3T3-L1 [2], the outcome was Active.
With `CN(C)CCSc1nc(-c2[nH]c3ccccc3c2C=O)nc2ccccc12`, the Activity result in the test with 3T3-L1 [1] is “Dose-dependent effect”.
Still for that read-out and setting: under `CCN(CC)CCSc1nc(-c2[nH]c3ccccc3c2C=O)nc2ccccc12` stands “Dose-dependent effect”.
Turning to `Cc1c(-c2nc(NCCCCN3CCCC3)c3ccccc3n2)sc2ccccc12`, the Activity entry in the test on 3T3-L1 [1] was “Dose-dependent effect”. Besides, the outcome with 3T3-L1 [2] was Active.
Turning to `Cc1c(-c2nc(NCCCCN(C)C)c3ccccc3n2)[nH]c2ccccc12`, the Activity entry in the test on 3T3-L1 [1] is “Dose-dependent effect”. The outcome in the test with 3T3-L1 [2] was Active.
